Measured values as given in article PMC7557227 (ACS Omega, 2020).

Columns and labels:
PARP1 = PARP1 (Homo sapiens, UniProt P09874); experiment: PARP enzymatic assay; assay type: biochemical; settings: read-out: IC50 PARP1; dose response 1 nM to 1 mM
PARP16 = target: T1, PARP16 (Homo sapiens, UniProt Q8N5Y8); experiment: Modified PARP enzymatic assay with IRE-1 as substrate, PARP16; assay type: biochemical; settings: for IC50: read-out: IC50 PARP16, dose response 1 nM to 1 mM; for PARP16 inhibition at 1 μM: from dose response data; for Selectivity: greater IC50 potency for PARP16 compared with PARP3: ratio of IC50 values, in vitro
T1 sequence (Q8N5Y8 1-322): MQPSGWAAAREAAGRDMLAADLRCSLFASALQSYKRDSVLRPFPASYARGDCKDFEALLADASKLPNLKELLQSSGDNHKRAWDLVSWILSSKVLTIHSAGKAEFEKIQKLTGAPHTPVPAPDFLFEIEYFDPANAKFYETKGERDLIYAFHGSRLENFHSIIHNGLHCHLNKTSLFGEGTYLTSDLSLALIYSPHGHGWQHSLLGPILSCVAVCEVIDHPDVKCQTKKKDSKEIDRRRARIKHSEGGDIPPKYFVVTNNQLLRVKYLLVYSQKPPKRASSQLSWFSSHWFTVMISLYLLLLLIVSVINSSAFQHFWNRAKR

PARP3 = target: T2, PARP3 (Homo sapiens, UniProt Q9Y6F1); experiment: PARP enzymatic assay; assay type: biochemical; settings: for PARP3 inhibition at 1 μM: from dose response data; for Inhibition of PARP3, mean (panel): 10 μM, 0 equals no inhibition, 100 total inhibition, N = 5 (Table 5); for IC50: read-out: IC50 PARP3, dose response 1 nM to 1 mM
T2 sequence (Q9Y6F1 1-533): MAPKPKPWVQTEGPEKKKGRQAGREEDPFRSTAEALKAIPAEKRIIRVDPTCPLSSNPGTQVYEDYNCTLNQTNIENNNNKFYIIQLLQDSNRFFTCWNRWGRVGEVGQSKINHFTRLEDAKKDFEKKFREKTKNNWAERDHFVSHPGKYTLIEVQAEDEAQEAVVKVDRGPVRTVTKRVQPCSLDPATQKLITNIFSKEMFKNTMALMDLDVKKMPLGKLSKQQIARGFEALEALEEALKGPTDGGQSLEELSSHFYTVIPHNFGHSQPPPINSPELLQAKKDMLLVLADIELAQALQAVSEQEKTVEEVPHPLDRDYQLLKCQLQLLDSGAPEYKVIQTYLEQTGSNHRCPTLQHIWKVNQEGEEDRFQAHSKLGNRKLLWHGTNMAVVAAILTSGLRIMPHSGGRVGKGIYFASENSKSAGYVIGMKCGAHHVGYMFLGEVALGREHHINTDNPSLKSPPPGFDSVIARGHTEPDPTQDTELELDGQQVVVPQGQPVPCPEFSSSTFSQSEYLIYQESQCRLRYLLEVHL

[1] = test system: F508del-CFTR in BHK cells; experiment: HTS F508del-CFTR correction assay; assay type: cell-based, hamster; settings: 24 h treatment
[2] = test system: F508del-CFTR in BHK cells; settings: cited from earlier work
PARP4 = PARP4 (Homo sapiens, UniProt Q9UKK3); experiment: PARP enzymatic assay, PARP4; assay type: biochemical; settings: 10 μM; 0 equals no inhibition, 100 total inhibition; N = 5 (Table 5)
Method in brief: (§1)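 Commercial recombinant PARP2, PARP4, PARP-5a and PARP-5b were assayed with a chemiluminescent universal PARP kit on histone-coated strip wells, following the manufacturer's protocol. Anchored histones served as the ADP-ribosylation substrate. Inhibition was read as loss of chemiluminescent signal.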

[3] = test system: F508del-CFTR in BHK cells; experiment: FMP functional F508del-CFTR correction assay; assay type: cell-based, hamster; settings: 1 μM each, 24 h pretreatment, forskolin + genistein, BHK cells (Figure 2C)
Method in brief: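 BHK cells expressing F508del-CFTR were seeded at 25 000 cells per well and treated with test compound (1 μM) for 24 h, then washed with PBS. Cells were loaded with a voltage-sensitive oxonol-derived FLIPR dye plus quencher in low-chloride gluconate/HEPES buffer (pH 7.4) containing genistein (50 μM) for 5 min at room temperature. Forskolin (10 μM) was added, and the mean initial fluorescence rate (Vmax) was expressed as % of VX809 response.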

PARP5 = experiment: PARP enzymatic assay, PARP5; assay type: biochemical; settings: 10 μM; 0 equals no inhibition, 100 total inhibition; N = 5 (Table 5)
Method in brief: as §1

PARP2 = experiment: PARP enzymatic assay, PARP2; assay type: biochemical; settings: 10 μM; 0 equals no inhibition, 100 total inhibition; N = 5 (Table 5)
Method in brief: as §1

TANKYRASE 2 = target: T3, TANKYRASE 2 (Homo sapiens, UniProt Q9H2K2); experiment: PARP enzymatic assay, TANKYRASE 2; assay type: biochemical; settings: 10 μM; 0 equals no inhibition, 100 total inhibition; N = 5 (Table 5)
T3 sequence (Q9H2K2 1-1166): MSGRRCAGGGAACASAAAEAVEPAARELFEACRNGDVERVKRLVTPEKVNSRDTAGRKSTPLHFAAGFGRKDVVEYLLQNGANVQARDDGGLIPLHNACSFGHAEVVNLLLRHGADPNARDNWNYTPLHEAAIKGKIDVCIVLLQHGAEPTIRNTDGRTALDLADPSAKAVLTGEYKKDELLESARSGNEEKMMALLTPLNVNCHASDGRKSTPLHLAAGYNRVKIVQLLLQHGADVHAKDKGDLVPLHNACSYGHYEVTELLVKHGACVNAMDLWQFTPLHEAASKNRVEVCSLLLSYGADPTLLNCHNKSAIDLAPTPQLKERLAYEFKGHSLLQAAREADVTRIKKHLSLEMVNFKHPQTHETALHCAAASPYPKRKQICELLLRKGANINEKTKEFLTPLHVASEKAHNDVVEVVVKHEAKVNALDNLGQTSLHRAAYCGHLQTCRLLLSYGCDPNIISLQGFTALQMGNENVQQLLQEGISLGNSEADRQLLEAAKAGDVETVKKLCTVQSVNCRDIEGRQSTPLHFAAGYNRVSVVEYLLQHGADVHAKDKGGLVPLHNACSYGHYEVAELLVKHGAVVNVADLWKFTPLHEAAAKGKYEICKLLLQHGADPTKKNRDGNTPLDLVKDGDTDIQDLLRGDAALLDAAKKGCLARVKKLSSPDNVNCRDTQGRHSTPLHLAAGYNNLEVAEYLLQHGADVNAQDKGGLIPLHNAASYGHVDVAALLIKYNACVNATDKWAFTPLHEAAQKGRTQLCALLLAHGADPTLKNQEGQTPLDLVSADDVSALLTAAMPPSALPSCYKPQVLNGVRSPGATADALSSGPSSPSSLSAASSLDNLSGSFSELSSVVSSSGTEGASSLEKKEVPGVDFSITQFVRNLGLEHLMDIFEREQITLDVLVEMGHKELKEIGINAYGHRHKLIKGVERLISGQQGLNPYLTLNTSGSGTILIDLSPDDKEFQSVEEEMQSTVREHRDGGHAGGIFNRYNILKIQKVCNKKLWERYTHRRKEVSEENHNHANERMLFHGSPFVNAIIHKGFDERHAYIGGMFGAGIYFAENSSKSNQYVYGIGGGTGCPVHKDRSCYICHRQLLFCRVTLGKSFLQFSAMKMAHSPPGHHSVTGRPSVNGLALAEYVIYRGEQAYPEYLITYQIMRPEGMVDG
Method in brief: (§2)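 Recombinant human PARP-5a (tankyrase 1) and PARP-5b (tankyrase 2) were obtained commercially. Inhibition was measured with a universal chemiluminescent PARP kit according to the manufacturer's protocol. Anchored histone proteins coated on strip wells served as the ADP-ribosylation substrate.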

TANKYRASE1 = target: T4, TANKYRASE1 (Homo sapiens, UniProt O95271); experiment: PARP enzymatic assay, TANKYRASE1; assay type: biochemical; settings: 10 μM; 0 equals no inhibition, 100 total inhibition; N = 5 (Table 5)
T4 sequence (O95271 1-1327): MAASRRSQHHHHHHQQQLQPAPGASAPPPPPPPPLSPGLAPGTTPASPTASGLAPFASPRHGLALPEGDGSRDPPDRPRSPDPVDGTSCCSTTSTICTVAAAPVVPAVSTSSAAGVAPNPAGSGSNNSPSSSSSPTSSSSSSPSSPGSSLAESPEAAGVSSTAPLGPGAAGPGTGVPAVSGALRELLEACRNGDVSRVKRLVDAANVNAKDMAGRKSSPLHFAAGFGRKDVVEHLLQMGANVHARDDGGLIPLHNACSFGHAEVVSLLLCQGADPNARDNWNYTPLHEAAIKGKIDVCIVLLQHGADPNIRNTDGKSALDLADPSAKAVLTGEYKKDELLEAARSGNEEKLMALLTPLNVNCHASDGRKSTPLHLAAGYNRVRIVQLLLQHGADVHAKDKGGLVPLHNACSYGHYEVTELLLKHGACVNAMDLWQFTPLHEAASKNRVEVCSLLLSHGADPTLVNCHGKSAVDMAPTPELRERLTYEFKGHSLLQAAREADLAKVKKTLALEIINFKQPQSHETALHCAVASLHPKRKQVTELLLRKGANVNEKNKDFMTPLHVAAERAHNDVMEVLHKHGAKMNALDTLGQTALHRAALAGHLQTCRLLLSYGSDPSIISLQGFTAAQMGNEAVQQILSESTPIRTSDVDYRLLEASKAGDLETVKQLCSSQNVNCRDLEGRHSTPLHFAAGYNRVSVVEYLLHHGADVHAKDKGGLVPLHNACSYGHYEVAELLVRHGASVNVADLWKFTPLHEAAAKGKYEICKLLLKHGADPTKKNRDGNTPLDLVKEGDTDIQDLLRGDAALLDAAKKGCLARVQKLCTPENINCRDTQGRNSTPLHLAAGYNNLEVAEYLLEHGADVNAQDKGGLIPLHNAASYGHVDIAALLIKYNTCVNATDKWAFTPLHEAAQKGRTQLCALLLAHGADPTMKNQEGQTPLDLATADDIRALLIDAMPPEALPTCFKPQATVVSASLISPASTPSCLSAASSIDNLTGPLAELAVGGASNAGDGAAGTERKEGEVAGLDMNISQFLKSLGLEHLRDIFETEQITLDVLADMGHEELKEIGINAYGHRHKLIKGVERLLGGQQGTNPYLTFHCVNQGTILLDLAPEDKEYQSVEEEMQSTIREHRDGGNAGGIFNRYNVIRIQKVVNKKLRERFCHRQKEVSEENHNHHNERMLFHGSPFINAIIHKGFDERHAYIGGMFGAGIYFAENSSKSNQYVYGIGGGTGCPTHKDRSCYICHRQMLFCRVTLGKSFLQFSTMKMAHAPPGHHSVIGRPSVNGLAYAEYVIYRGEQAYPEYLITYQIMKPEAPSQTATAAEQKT
Method in brief: as §2

[4] = 1 μM each, BHK cells (Figure 2B)
[5] = 10 μM each, BHK cells (Figure 2A)

Sequence of PARP1 (P09874 whole entry): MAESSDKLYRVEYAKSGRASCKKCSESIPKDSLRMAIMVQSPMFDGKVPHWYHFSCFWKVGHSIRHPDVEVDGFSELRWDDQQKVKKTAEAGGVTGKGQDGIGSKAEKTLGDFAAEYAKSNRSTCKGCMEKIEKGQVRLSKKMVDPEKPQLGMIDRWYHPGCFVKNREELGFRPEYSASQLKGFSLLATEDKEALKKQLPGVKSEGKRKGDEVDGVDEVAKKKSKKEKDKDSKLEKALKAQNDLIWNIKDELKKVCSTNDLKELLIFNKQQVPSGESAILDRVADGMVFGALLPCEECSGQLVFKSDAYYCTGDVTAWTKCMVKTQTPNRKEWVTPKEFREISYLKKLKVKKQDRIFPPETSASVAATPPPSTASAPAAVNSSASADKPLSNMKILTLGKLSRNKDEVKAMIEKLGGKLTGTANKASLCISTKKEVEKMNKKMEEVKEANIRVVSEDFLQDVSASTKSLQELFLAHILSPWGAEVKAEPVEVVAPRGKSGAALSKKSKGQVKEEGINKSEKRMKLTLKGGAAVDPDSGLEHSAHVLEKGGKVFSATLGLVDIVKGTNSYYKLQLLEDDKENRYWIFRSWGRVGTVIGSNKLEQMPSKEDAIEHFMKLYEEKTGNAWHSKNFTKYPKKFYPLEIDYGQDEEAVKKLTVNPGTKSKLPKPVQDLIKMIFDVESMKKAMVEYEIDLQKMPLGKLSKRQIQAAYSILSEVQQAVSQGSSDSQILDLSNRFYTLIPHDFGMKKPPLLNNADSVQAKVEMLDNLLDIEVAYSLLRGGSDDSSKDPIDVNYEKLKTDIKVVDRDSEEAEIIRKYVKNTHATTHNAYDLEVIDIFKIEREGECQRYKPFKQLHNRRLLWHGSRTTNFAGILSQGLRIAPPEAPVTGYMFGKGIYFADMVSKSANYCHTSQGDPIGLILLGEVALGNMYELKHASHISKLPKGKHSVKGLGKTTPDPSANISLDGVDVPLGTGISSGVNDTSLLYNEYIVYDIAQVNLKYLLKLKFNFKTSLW
Sequence of PARP4 (Q9UKK3 whole entry, species assumed): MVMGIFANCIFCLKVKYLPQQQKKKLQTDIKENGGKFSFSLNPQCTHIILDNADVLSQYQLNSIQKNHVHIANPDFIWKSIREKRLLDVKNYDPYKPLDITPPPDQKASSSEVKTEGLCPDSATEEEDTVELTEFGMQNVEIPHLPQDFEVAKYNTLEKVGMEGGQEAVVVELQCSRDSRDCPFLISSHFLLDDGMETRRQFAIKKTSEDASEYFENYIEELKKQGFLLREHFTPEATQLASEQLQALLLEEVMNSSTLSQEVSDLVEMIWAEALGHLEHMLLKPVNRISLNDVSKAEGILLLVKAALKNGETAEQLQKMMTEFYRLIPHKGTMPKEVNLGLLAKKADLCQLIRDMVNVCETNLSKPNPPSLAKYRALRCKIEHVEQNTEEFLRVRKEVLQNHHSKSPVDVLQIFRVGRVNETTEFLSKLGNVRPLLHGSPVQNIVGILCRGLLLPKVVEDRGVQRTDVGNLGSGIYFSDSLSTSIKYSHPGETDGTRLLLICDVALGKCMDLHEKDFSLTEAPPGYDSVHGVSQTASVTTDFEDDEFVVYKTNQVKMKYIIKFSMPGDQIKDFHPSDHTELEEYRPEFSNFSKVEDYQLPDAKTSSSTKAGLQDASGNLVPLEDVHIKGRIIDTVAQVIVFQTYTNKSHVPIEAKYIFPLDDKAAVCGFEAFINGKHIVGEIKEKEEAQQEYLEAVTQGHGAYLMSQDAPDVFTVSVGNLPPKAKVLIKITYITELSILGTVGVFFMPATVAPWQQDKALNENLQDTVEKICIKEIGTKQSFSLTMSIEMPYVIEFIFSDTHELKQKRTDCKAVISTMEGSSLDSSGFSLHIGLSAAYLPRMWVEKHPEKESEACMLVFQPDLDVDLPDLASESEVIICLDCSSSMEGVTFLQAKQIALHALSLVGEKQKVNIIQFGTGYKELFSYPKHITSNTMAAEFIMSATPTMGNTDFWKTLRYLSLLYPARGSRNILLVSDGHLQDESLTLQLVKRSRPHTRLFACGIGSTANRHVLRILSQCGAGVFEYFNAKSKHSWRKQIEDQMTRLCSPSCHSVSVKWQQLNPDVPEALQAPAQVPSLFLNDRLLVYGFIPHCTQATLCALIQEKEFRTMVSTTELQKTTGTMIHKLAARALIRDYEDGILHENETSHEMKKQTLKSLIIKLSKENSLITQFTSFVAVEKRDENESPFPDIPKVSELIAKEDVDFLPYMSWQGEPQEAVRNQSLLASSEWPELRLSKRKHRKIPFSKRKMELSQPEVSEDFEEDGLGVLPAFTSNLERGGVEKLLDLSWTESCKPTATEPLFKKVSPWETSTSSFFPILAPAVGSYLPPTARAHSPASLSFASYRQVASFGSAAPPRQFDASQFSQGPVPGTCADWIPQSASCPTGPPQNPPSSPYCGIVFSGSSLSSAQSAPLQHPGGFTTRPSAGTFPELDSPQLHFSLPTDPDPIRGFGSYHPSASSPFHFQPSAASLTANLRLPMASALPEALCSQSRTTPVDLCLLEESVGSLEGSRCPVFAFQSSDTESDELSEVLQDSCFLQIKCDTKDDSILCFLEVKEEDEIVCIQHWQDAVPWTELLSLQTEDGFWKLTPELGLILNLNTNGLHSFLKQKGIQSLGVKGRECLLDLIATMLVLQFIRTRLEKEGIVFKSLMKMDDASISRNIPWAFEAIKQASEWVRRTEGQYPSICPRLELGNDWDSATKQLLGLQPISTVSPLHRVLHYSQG

IC50 (PARP1) | IC50 (PARP16) | Increase in relative PARP3/PARP16 IC50 potency compared with latonduine A (1) (PARP3) | PARP3 inhibition at 1 μM (PARP3) | Inhibition of PARP3, mean (panel) (PARP3) | Selectivity: greater IC50 potency for PARP3 compared with PARP16 (PARP3; ratio of IC50 values, in vitro) | IC50 (PARP3) | PARP16 inhibition at 1 μM (PARP16) | Selectivity: greater IC50 potency for PARP16 compared with PARP3 (PARP16) | Inhibition of PARP4, mean (panel) (PARP4) | Selectivity: greater IC50 potency for PARP16 compared with PARP3 (PARP16; listed as Latonduine A (1)) | Inhibition of TAN2, mean (panel) (TANKYRASE 2) | Inhibition of TAN1, mean (panel) (TANKYRASE1) | Molecule | F508del-CFTR corrector activity (surface expression) in HTS assay [1, 4] | F508del-CFTR corrector activity (surface expression) in HTS assay [1, 5] | EC50 in the F508del-CFTR trafficking screening assay [2] | Functional F508del-CFTR correction in FMP assay [3] | Inhibition of PARP5, mean (panel) (PARP5) | Inhibition of PARP2, mean (panel) (PARP2)
20.1 µM | 296 µM | 768 fold | 39% | 95.6 | 96 fold | 3.1 µM | – | – | – | – | – | – | O=C1NCC(c2ccccc2)C(O)c2ccccc21 (racemic) [compound 5, (±)-5-hydroxy-4-phenyl-2,3,4,5-tetrahydro-1H-benzo[c]azepin-1-one] | neither 5 or 6 alone shows corrector activity | neither compound 5 or 6 alone gives F508del-CFTR correction | – | – | – | –
17.8 µM | 0.362 µM | – | – | 25.8 | – | 74.1 µM | 81% | 205 fold | – | – | – | – | O=C1NCC(c2ccccn2)C(O)c2cc(Cl)c(Cl)cc21 (racemic) [compound 6, (±)-7,8-dichloro-5-hydroxy-4-(pyridin-2-yl)-2,3,4,5-tetrahydro-1H-benzo[c]azepin-1-one] | neither 5 or 6 alone shows corrector activity | neither compound 5 or 6 alone gives F508del-CFTR correction | – | – | – | –
– | – | – | – | – | – | – | – | – | – | – | – | – | Nc1nc2c(c(C(=O)O)n1)-c1c([nH]c(Br)c1Br)C(=O)NC2 [compound 2, latonduine B] | – | – | low nanomolar | – | – | –
24.3 µM | 0.427 µM | – | 37% | 83.7 | – | 3.4 µM | 79% | 8 fold | 18.3 | ≈ 8 fold | 10.1 | 11.7 | latonduine A [compound 1] | – | – | low nanomolar | generates functional CFTR correction | 9.9 | 21.6
